The source made the active and inactive calls. The rule behind the calls is not given here.
Columns and labels:
[1] = molecular target: T1, Procathepsin L (Homo sapiens, UniProt P07711); experiment: Inhibition of recombinant cathepsin L using ZFR-pNA as substrate at 100 uM preincubated for 45 mins
How it was run: (§1)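 Recombinant cathepsin L or S activated with 1 mM DTT in 0.1 M acetate pH 5.5. Preincubated 45 min at room temperature with compound in phosphate buffer with 0.1% BSA, 1 mM EDTA and 0.001% Tween. Z-FR-pNA added, reaction 5 min; final 30 nM enzyme and 5.0 μM substrate. Triplicate runs; IC50 from at least seven concentrations.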
Target sequence in this assay (P07711 114-333 limits assumed): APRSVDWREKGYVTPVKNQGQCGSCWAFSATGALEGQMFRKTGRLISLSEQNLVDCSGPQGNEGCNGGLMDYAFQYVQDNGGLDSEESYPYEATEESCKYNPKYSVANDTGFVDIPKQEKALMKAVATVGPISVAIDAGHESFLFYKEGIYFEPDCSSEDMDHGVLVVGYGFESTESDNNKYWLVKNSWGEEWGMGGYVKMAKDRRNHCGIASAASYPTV

[2] = molecular target: T1, Procathepsin L; experiment: Inhibition of recombinant cathepsin L using ZFR-pNA as substrate preincubated for 45 mins; how it was run: as §1
Target sequence in this assay (P07711 whole entry): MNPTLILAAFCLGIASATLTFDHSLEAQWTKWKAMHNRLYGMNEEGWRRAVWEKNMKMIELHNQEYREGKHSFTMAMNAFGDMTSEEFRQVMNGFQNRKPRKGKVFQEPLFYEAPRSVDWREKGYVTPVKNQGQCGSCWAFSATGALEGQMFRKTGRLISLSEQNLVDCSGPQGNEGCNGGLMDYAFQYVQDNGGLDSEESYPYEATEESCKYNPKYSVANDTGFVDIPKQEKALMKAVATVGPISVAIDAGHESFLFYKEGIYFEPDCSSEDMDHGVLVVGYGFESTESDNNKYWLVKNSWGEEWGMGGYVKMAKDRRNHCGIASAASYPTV

[3] = molecular target: Cruzipain (Trypanosoma cruzi, UniProt P25779); experiment: Inhibition of Trypanosoma cruzi recombinant cruzain using Z-FR-AMC as substrate preincubated for 10 mins before substrate addition
How it was run: (§2)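 Recombinant cruzain preincubated 10 min at room temperature with compound (DMSO) in phosphate buffer containing EDTA, 100 mM NaCl and DTT. Z-FR-AMC then added; final 0.5 nM enzyme and 2 μM substrate. Fluorescence read at 1, 5 and 10 min; % inhibition versus no-inhibitor control. Single-point values are triplicate means; IC50 by nonlinear regression from multiple concentrations. Some runs used 0.01% Triton X-100.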

[4] = molecular target: Cruzipain (Trypanosoma cruzi) (UniProt P25779); experiment: Inhibition of Trypanosoma cruzi recombinant cruzain using Z-FR-AMC as substrate at 20 uM preincubated for 10 mins before substrate addition
[5] = Cytotoxicity against BALB/c mouse splenocytes assessed as highest nontoxic concentration by measuring [3H]-thymidine incorporation after 24 hrs by beta-radiation counting; type: cell-based, Splenocyte; conditions: mouse, splenocytes, read-out: Activity
How it was run: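 BALB/c splenocytes, 5 × 10⁶ cells/well in RPMI-1640 with 10% FBS. Compound in DMSO at 1.0, 10 and 100 μg/mL or more, triplicate; untreated and saponin controls. 24 h at 37 °C, 5% CO₂. 1.0 μCi ³H-thymidine added, incorporation read by β-counting as % of untreated. Highest nontoxic concentration estimated.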

[6] = test system: Trypanosoma cruzi; experiment: Antitrypanosomal activity against trypomastigotes of Trypanosoma cruzi Y infected in LLC-MK2 cells assessed as parasite motility after 24 hrs; type: functional, organism-based; conditions: LLC-MK2, 24 h
How it was run: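 Y strain bloodstream trypomastigotes taken from LLC-MK2 culture supernatant, 4 × 10⁵ cells/well. Five compound concentrations (DMSO), triplicate, 24 h at 37 °C, 5% CO₂. Viable parasites judged by motility in a Neubauer chamber. Inhibition calculated relative to untreated culture; IC50 by nonlinear regression.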

[7] = test system: Trypanosoma cruzi; experiment: Antitrypanosomal activity against epimastigotes of Trypanosoma cruzi Y in axenic culture assessed as parasite motility after 11 days; conditions: 264 h
[8] = molecular target: Cathepsin S (Homo sapiens, UniProt P25774); experiment: Inhibition of recombinant cathepsin S using ZFR-pNA as substrate preincubated for 45 mins; how it was run: as §1
[9] = test system: Trypanosoma cruzi; experiment: Antitrypanosomal activity against trypomastigotes of Trypanosoma cruzi Y infected in mouse peritoneal macrophages assessed as reduction of intracellular parasite level at 10 uM after 4 days; type: functional, organism-based
How it was run: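 Peritoneal exudate macrophages, 2 × 10⁵/well on coverslips, infected with Y strain trypomastigotes at 10 parasites per macrophage for 2 h, then washed. Compound in DMSO added for 6 h, medium replaced, culture continued 4 days. After methanol fixation and Giemsa staining, 100 cells per slide counted for % infected macrophages and amastigotes per cell. IC50 based on % infected cells versus untreated.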

[10] = molecular target: Cruzipain (Trypanosoma cruzi) (UniProt P25779); experiment: Inhibition of Trypanosoma cruzi recombinant cruzain using Z-FR-AMC as substrate at 100 uM preincubated for 10 mins before substrate addition; how it was run: as §2
[11] = test system: Trypanosoma cruzi; experiment: Inhibition of trypomastigotes of Trypanosoma cruzi Y invasion to mouse peritoneal macrophages at 50 uM […]; type: functional, organism-based

Chain of Cathepsin S (P25774 whole entry): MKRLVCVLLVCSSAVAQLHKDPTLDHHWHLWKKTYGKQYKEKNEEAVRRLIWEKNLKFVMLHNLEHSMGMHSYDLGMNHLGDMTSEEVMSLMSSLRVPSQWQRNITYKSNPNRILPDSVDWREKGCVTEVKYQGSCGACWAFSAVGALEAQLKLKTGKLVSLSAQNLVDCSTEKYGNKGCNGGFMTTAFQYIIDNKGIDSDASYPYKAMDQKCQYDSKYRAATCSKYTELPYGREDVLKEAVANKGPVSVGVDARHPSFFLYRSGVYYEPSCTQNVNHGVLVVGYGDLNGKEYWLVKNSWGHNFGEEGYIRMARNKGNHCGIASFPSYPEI
Chain of Cruzipain (P25779 whole entry): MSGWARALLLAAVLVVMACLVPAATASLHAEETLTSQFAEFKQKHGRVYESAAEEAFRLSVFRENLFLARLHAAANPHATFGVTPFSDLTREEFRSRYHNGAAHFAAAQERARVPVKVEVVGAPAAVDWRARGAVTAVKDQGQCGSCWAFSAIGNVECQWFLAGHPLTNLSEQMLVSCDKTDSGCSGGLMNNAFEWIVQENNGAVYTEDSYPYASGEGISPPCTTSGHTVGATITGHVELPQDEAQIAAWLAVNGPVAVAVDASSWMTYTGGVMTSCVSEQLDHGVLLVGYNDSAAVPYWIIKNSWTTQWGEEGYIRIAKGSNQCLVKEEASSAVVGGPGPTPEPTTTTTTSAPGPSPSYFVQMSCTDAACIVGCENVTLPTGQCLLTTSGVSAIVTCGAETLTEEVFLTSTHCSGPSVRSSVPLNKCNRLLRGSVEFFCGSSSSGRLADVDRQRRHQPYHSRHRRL
Chain of Cruzipain (Trypanosoma cruzi) (P25779 123-467 limits assumed): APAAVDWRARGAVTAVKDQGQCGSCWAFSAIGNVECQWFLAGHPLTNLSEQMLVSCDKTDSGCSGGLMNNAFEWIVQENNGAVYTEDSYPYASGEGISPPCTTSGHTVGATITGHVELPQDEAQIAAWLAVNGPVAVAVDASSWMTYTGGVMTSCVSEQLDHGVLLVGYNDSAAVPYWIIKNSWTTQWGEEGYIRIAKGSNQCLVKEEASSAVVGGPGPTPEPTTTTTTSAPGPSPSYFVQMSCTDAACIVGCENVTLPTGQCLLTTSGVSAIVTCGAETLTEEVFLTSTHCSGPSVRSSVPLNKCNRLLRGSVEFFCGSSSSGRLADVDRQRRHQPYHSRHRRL

SMILES	inhibition [4]	MNTC at 24 h [5]	IC50 [6]	IC50 [7]	further results
CCC1S/C(=N/N=C(\C)COc2ccccc2)NC1=S (racemic)	48%	25 µg/mL	31.5 µM	26.1 µM	inhibition [1]: 81%; IC50 [2]: 13.8 µM; IC50 ([3]; read-out: IC50): 18.7 µM
CCC1S/C(=N/N=C(\C)COc2ccccc2)N(C2CCCCC2)C1=O (racemic)	10%	> 100 µg/mL	–	–	–
C/C(COc1ccccc1)=N\N=C1\SC(C(C)C)C(=O)N1C (racemic)	81%	> 100 µg/mL	10.7 µM	14 µM	IC50 [8]: > 100 µM; inhibition [1]: 0%; IC50 [2]: > 100 µM; IC50 ([3]; read-out: IC50): 8 µM
C/C(COc1ccccc1)=N\N=c1\scc(-c2ccccc2)n1C	inactive	10 µg/mL	175 µM	25.6 µM	–
C/C(COc1ccccc1)=N\N=C1\SC(C)C(=O)N1c1ccccc1 (racemic)	50%	100 µg/mL	29 µM	31.8 µM	Activity [9]: Active; inhibition [1]: 0%; IC50 ([3]; read-out: IC50): 10.8 µM
C/C(COc1ccccc1)=N\N=C1\SCC(=O)N1C	0%	> 100 µg/mL	–	–	IC50 [3]: ND(Insoluble)
C/C(COc1ccccc1)=N\Nc1nc(-c2cccs2)cs1	–	50 µg/mL	37.6 µM	16.6 µM	inhibition [10]: 30%
C/C(COc1ccccc1)=N\N=C1/NC(=O)C(C(C)C)S1 (racemic)	60.8%	> 100 µg/mL	16.8 µM	12.2 µM	inhibition [1]: 11%; IC50 ([3]; read-out: IC50): 18.9 µM
CCC1S/C(=N/N=C(\C)COc2ccccc2)N(c2ccc(C)cc2)C1=O (racemic)	65%	100 µg/mL	19.9 µM	15 µM	IC50 ([3]; read-out: IC50): 11.8 µM
C/C(COc1ccccc1)=N\Nc1nc(-c2ccccn2)cs1	inactive	100 µg/mL	34.8 µM	11.8 µM	–
CC1CS(=O)(=O)CCN1/N=C/c1ccc([N+](=O)[O-])o1 (stereo not given) [NIFURTIMOX]	–	1 µg/mL	2.7 µM	1.9 µM	–
COc1ccc(-c2csc(N/N=C(\C)COc3ccccc3)n2)cc1	inactive	100 µg/mL	17.8 µM	14.9 µM	–
C/C(COc1ccccc1)=N\Nc1nc(-c2ccc(F)cc2)cs1	inactive	> 100 µg/mL	11.5 µM	41.3 µM	–
C/C(COc1ccccc1)=N\Nc1nc(-c2ccc([N+](=O)[O-])cc2)cs1	inactive	100 µg/mL	5.7 µM	1.9 µM	Activity [9]: Active
C/C(COc1ccccc1)=N\Nc1nc(-c2ccc(Cl)cc2Cl)cs1	40%	< 1 µg/mL	17 µM	42.2 µM	–
CCC1S/C(=N/N=C(\C)COc2ccccc2)N(C)C1=O (racemic)	50%	> 100 µg/mL	–	–	IC50 [8]: > 100 µM; inhibition [1]: 6%; IC50 [2]: > 100 µM; IC50 ([3]; read-out: IC50): 31.9 µM
C/C(COc1ccccc1)=N\N=C1\SC(C)C(=O)N1C (racemic)	0%	25 µg/mL	–	–	–

SMILES	inhibition [4]	MNTC at 24 h [5]	IC50 [6]	IC50 [7]	further results
CCC1S/C(=N/N=C(\C)COc2ccccc2)N(c2ccc(OC)cc2)C1=O (racemic)	71%	100 µg/mL	9 µM	6.8 µM	IC50 ([3]; read-out: IC50): 8.7 µM
C/C(COc1ccccc1)=N\N=c1\scc(-c2ccccc2)n1-c1ccccc1	inactive	> 100 µg/mL	61.1 µM	2.6 µM	–
C/C(COc1ccccc1)=N\Nc1nc(-c2cccc([N+](=O)[O-])c2)cs1	inactive	100 µg/mL	3.8 µM	4 µM	–
C/C(COc1ccccc1)=N\Nc1nc(-c2ccc(C)cc2)cs1	inactive	100 µg/mL	49.7 µM	67 µM	–
CCC1S/C(=N/N=C(\C)COc2ccccc2)NC1=O (racemic)	5%	> 100 µg/mL	–	–	inhibition [1]: 5%
C/C(COc1ccccc1)=N\Nc1nc(-c2ccc(C(C)(C)C)cc2)cs1	inactive	50 µg/mL	–	–	–
C/C(COc1ccccc1)=N\Nc1nc(-c2ccc3ccccc3c2)cs1	inactive	> 100 µg/mL	36.4 µM	83 µM	–
C/C(COc1ccccc1)=N\Nc1nc(-c2ccc(Cl)c(Cl)c2)cs1	20%	25 µg/mL	17 µM	19 µM	–
C/C(COc1ccccc1)=N\Nc1nc(-c2ccc(Cl)cc2)cs1	13%	100 µg/mL	–	57.1 µM	–
C/C(COc1ccccc1)=N\Nc1nc(-c2ccc(Br)cc2)cs1	25%	100 µg/mL	–	49.8 µM	–
C/C(COc1ccccc1)=N\Nc1nc(-c2cccnc2)cs1	inactive	100 µg/mL	12.3 µM	20.5 µM	–
C/C(COc1ccccc1)=N\Nc1nc(-c2ccco2)cs1	–	> 100 µg/mL	17.7 µM	–	inhibition [10]: 4.7%
C/C(COc1ccccc1)=N\Nc1nc(-c2ccc(Cl)c(Cl)c2Cl)cs1	inactive	> 1 µg/mL	–	–	–
C/C(COc1ccccc1)=N\N=C1\SCC(=O)N1c1ccccc1	66%	> 100 µg/mL	18 µM	25.8 µM	IC50 [8]: > 100 µM; inhibition [1]: 0%; IC50 [2]: > 100 µM; IC50 ([3]; read-out: IC50): 10.2 µM
C/C(COc1ccccc1)=N\N=C1/NC(=O)C(C)S1 (racemic)	3%	> 100 µg/mL	–	–	inhibition [1]: 0%
C[C@@H]1[C@H](O)[C@@H](C)/C=C/C=C/C=C/C=C/C=C/C=C/C=C/[C@H](O[C@@H]2O[C@H](C)[C@@H](O)[C@H](N)[C@@H]2O)C[C@@H]2O[C@](O)(C[C@@H](O)C[C@@H](O)[C@H](O)CC[C@@H](O)C[C@@H](O)CC(=O)O[C@H]1C)C[C@H](O)[C@H]2C(=O)O	–	–	–	–	inhibition [11]: Active
